Sampled rows, rich in hits. Any-hit rate of the full collection: about 3.5%.
MrgX1 antagonist: blocks BAM8-22 activation of human MrgX1 receptor | MRGX1-HEK293 calcium flux, Fluo-4, BAM8-22 antagonism; hits give low values | B-score at 10 µM | 310,000 compounds, 1.3% hits | AID 588676;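 active = calcium-response B-score plate-corrected more than 3 library SD below zero, starting fluorescence within 5 deviations, no agonist response on first addition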;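 note: peak minus trough fluorescence over baseline after final BAM8-22 challenge near maximal dose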
Target sequence (Q96LB2 whole entry, looked up): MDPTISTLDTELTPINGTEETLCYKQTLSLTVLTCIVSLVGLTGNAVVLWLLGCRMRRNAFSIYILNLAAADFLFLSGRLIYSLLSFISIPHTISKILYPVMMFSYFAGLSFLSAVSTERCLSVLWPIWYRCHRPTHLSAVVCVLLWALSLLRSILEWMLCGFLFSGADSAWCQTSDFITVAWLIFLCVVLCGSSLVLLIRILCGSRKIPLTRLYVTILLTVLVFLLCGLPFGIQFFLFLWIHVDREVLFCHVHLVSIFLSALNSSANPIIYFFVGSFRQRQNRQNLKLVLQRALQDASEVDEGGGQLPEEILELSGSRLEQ
MrgX1 agonist: activates human MrgX1 receptor signaling; Q96LB2; MrgX1-HEK293 cells, Fluo-4 calcium fluorescence, agonist mode; hits give high values; B-score at 10 µM; 310,000 compounds, 0.44% hits; AID 588627;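 active = calcium response B-score plate-corrected fluorescence ratio at least 3 library SD, with starting fluorescence B-score inside 5 SD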
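Assay system: MrgX1-expressing HEK293 cells / Amount: fifteen thousand cells per well / Doses: test compound in the initial addition of three / Timing: cells plated overnight, dye loaded 0.5 h 37 °C, 0.5 h room temperature / Technique: kinetic calcium dye fluorescence, Fluo-4 NW / Control set: positive and negative controls per plate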
RGS4 block: human RGS4 inhibition | HEK293 M3R/RGS4 inducible, Fluo-4 calcium flux; hits give high values; triggered by carbachol at its EC20 | B-score at 10 µM | AID 463165 | P49798 | 310,000 compounds, 0.45% hits;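 active = B-score, a plate-corrected calcium signal, over three deviations above library mean, with baseline fluorescence within five deviations of library mean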;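 note: RGS4 expression induced by doxycycline in cells with stable M3 receptor; B-score is computed from the integrated fluorescence ratio over baseline after carbachol; higher B-score means a larger calcium signal and so more RGS4 inhibition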
Target sequence (P49798 whole entry, looked up): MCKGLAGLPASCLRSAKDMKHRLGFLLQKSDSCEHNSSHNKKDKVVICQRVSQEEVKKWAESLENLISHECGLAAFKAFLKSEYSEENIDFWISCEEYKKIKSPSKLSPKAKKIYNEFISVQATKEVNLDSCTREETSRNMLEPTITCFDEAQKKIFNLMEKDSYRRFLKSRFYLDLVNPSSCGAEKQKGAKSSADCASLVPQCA
RGS4 act: potentiators or activators of RGS4 | 310,000 compounds, 0.92% hits | HEK293 M3R/inducible RGS4, carbachol calcium flux Fluo4; hits give low values | B-score at 10 µM;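 active = B-score of the integrated calcium signal more than 4 SD below the library mean, with starting fluorescence not abnormally high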;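 note: negative B-score means reduced calcium response which marks RGS4 activation or potentiation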
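Also added: carbachol at ECmax as muscarinic agonist stimulus; Assay system: HEK293 cells with stable M3R and inducible RGS4; Timing: overnight RGS4 induction, 30 min dye load 37 °C, 20 min compound RT; Measured by: Fluo4-AM (2 µM) calcium-flux fluorescence, kinetic read.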
MrgX1 allo act: human MrgX1 positive allosteric modulation, primary screen; Q96LB2; MrgX1-HEK293, Fluo-4 calcium flux, FDSS; hits give high values; B-score at 10 µM; 310,000 compounds, 0.63% hits;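 active = plate-corrected calcium response at least 3 library SD above typical, normal starting fluorescence, not activating the receptor alone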;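 note: compound read alongside a low EC10 to EC30 dose of BAM8-22 agonist; peak minus trough fluorescence over baseline measured at the second addition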
MrgX1 antag conf: human MrgX1 receptor antagonism, re-confirmation screen | shares compounds with MrgX1 antagonist | MrgX1-HEK293, BAM8-22 calcium flux, Fluo-4; hits give low values | remaining BAM8-22 calcium response % of control (hits give low values), % at 10 µM | 2,300 compounds, 19% hits | AID 602420;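 active = remaining agonist calcium response no higher than 100% minus 3 SD of agonist-only control wells, with starting fluorescence near control levels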;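 note: agonist BAM8-22 given at a near maximal EC90 to ECmax level; peak minus minimum fluorescence divided by baseline after agonist addition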
HEK293 Ca flux: MrgX1 antagonist counter-screen hit in parental HEK293 cells; AID 624111; fluorescence ratio F(max-min)/F0 at 10 µM; 4,000 compounds, 2% hits; shares compounds with MrgX1 antagonist; Fluo-4 calcium fluorescence, FDSS;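 active = duplicate-averaged calcium fluorescence ratio at least three times the standard deviation of buffer wells, a nonspecific response in parental cells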
HEK293 Ca counter: activity in parental HEK293 cells without MrgX1. shares compounds with MrgX1 antagonist. parental HEK293 calcium flux, Fluo-4 fluorescence ratio; hits give high values. fluorescence ratio F(max-min)/F0 at 10 µM. 4,000 compounds, 0.4% hits. AID 624114;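 active = calcium fluorescence ratio, averaged over duplicates, at least 3 SD of the buffer-well ratio, meaning a nonspecific response in receptor-free cells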;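 note: untransfected parental HEK293 lacking MrgX1 used as counterscreen for MrgX1 allosteric activators; fluorescence change taken during the second addition on a kinetic imager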
HEK293 Ca cntr2: MrgX1 activator counter-screen hit in parental HEK293 cells; Fluo-4 calcium fluorescence (FDSS); hits give high values; shares compounds with MrgX1 antagonist; 4,000 compounds, 8.7% hits; fluorescence ratio F(max-min)/F0 at 10 µM;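 active = calcium fluorescence ratio at least three times the spread of buffer wells, meaning a non-specific response in parental cells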
* hit, by the source's call.

`Cc1c(C(=O)N(C)C)c2cc(Cl)ccc2n1O` gave MrgX1 antagonist -5.01*, MrgX1 agonist inactive, RGS4 block inactive, RGS4 act inactive, MrgX1 allo act inactive, MrgX1 antag conf inactive, HEK293 Ca flux inactive, HEK293 Ca counter inactive and HEK293 Ca cntr2 inactive.
For CCC1S/C(=N/N=C/c2ccco2)N(Cc2ccccc2C)C1=O (stereo not given) the results were MrgX1 antagonist inactive, MrgX1 agonist inactive, RGS4 block inactive, RGS4 act inactive and MrgX1 allo act inactive.
For CCn1c(=S)sc2c(=O)n(CC(=O)Nc3ccc(C(C)=O)cc3)c(C)nc21 the results were MrgX1 antagonist inactive, MrgX1 agonist inactive, RGS4 block inactive, RGS4 act inactive and MrgX1 allo act inactive.
`CCCCCN1CC(=O)N2[C@@H](Cc3c([nH]c4ccccc34)C2(C)C)C1=O` gave MrgX1 antagonist inactive, MrgX1 agonist inactive, RGS4 block inactive, RGS4 act inactive and MrgX1 allo act inactive.
For CCN(CC)C(=O)CC(c1cc(OC)c(OC)c(OC)c1)c1c(OC)cc(OC)c2c(-c3ccccc3)cc(=O)oc12 (stereo not given) the results were MrgX1 antagonist inactive, MrgX1 agonist inactive, RGS4 block inactive, RGS4 act inactive and MrgX1 allo act inactive.
CN1CCN(C2CCCCCC2)CC1 was read as MrgX1 antagonist -5.32*, MrgX1 agonist inactive, RGS4 block inactive, RGS4 act inactive, MrgX1 allo act inactive, MrgX1 antag conf inactive, HEK293 Ca flux inactive, HEK293 Ca counter inactive and HEK293 Ca cntr2 inactive.
`CC(NC(=O)c1cc2cc(F)ccc2[nH]1)c1ccccc1` (stereo not given) gave MrgX1 antagonist inactive, MrgX1 agonist inactive, RGS4 block inactive, RGS4 act inactive and MrgX1 allo act inactive.
COc1ccccc1NS(=O)(=O)c1cccc(C(=O)N(C)Cc2cccs2)c1 was read as MrgX1 antagonist inactive, MrgX1 agonist inactive, RGS4 block inactive, RGS4 act inactive and MrgX1 allo act inactive.
COc1ccc(C(=O)N/N=C/c2sc(N3CCOCC3)nc2-c2ccccc2)cc1OC was read as MrgX1 antagonist inactive, MrgX1 agonist inactive, RGS4 block inactive, RGS4 act inactive and MrgX1 allo act inactive.
For COc1ccc(-c2nc3ccccc3c(=O)n2CCOc2ccccc2C)cc1 the results were MrgX1 antagonist -7.01*, MrgX1 agonist inactive, RGS4 block inactive, RGS4 act inactive, MrgX1 allo act inactive, MrgX1 antag conf inactive, HEK293 Ca flux inactive, HEK293 Ca counter inactive and HEK293 Ca cntr2 inactive.
For CC(=O)Nc1ccc2[nH]c3ccccc3c2c1 the results were MrgX1 antagonist inactive, MrgX1 agonist inactive, RGS4 block inactive, RGS4 act inactive and MrgX1 allo act inactive.
Screening O=[N+]([O-])c1ccccc1S(=O)(=O)Nc1nc2ccccc2s1 returned MrgX1 antagonist inactive, MrgX1 agonist inactive, RGS4 block inactive, RGS4 act inactive and MrgX1 allo act inactive.
For Cc1cccc(C)c1N(C(=O)c1ccco1)C(C(=O)NC1CCCC1)c1ccncc1 (stereo not given) the results were MrgX1 antagonist inactive, MrgX1 agonist inactive, RGS4 block inactive, RGS4 act inactive and MrgX1 allo act inactive.
Screening O=c1c2c(-c3ccccc3)csc2ncn1/N=C/c1ccc(O)c([N+](=O)[O-])c1 returned MrgX1 antagonist inactive, MrgX1 agonist inactive, RGS4 block inactive, RGS4 act inactive and MrgX1 allo act inactive.
For N#CCCCSc1nnnn1-c1cccc(Cl)c1 the results were MrgX1 antagonist -5.85*, MrgX1 agonist inactive, RGS4 block inactive, RGS4 act inactive, MrgX1 allo act inactive, MrgX1 antag conf inactive, HEK293 Ca flux inactive, HEK293 Ca counter inactive and HEK293 Ca cntr2 inactive.
`COc1ccc(/C=C/c2nc3cc(-c4ccccc4)ccc3o2)cc1O` gave MrgX1 antagonist -4.55*, MrgX1 agonist inactive, RGS4 block inactive, RGS4 act inactive, MrgX1 allo act inactive, MrgX1 antag conf inactive, HEK293 Ca flux inactive, HEK293 Ca counter inactive and HEK293 Ca cntr2 inactive.
`Cc1ccc(-n2c(SCC(=O)Nc3ccc(N4CCOCC4)cc3)nc3ccccc3c2=O)cc1` gave MrgX1 antagonist inactive, MrgX1 agonist inactive, RGS4 block inactive, RGS4 act inactive and MrgX1 allo act inactive.
Cn1c(O)c(N=NC(=O)Cn2ccc(C(F)(F)F)n2)c2ccccc21 was read as MrgX1 antagonist -6.29*, MrgX1 agonist inactive, RGS4 block inactive, RGS4 act inactive, MrgX1 allo act inactive, MrgX1 antag conf inactive, HEK293 Ca flux inactive, HEK293 Ca counter inactive and HEK293 Ca cntr2 inactive.
`CCOC(=O)COc1ccc(S(=O)(=O)NCC2CCCO2)cc1` (stereo not given) gave MrgX1 antagonist -4.72*, MrgX1 agonist inactive, RGS4 block inactive, RGS4 act inactive, MrgX1 allo act inactive, MrgX1 antag conf inactive, HEK293 Ca flux inactive, HEK293 Ca counter inactive and HEK293 Ca cntr2 inactive.
Screening Cc1ccc(C2=NC(C)(C)N=C2SCC(=O)Nc2ccc(Cl)cc2)cc1 returned MrgX1 antagonist -5.67*, MrgX1 agonist inactive, RGS4 block inactive, RGS4 act inactive, MrgX1 allo act inactive, MrgX1 antag conf inactive, HEK293 Ca flux inactive, HEK293 Ca counter inactive and HEK293 Ca cntr2 inactive.
O=C1c2ccccc2-c2onc3ccc(Oc4ccccc4)c1c23 was read as MrgX1 antagonist -7.45*, MrgX1 agonist inactive, RGS4 block inactive, RGS4 act inactive, MrgX1 allo act inactive, MrgX1 antag conf 74.0%*, HEK293 Ca flux inactive, HEK293 Ca counter inactive and HEK293 Ca cntr2 inactive.
For Cc1ccc(C(=O)Nc2nc3ccccc3n3nnnc23)cc1 the results were MrgX1 antagonist -10.9*, MrgX1 agonist inactive, RGS4 block inactive, RGS4 act inactive, MrgX1 allo act inactive, MrgX1 antag conf 83.8%*, HEK293 Ca flux inactive, HEK293 Ca counter inactive and HEK293 Ca cntr2 inactive.

Bioassay records (PubChem BioAssay)
